p-CIP stab down: p/CIP protein destabilization | decrease of EGFP signal, % at 10 µM | 290,000 compounds, 0.01% hits | F442A p/CIP-EGFP cells, EGFP fluorescence, 16 h | Q05BA5 | AID 1984;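 active means EGFP signal decrease of at least 30% at 10 µM or well 3 SD below plate mean, unless failing retest; inactive means the rest, including hits failing retest or dose response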
CTSL1 counter: cathepsin L1 inhibition, PFM18AAP counter-screen; recombinant F. hepatica cathepsin L1, Z-Leu-Arg-MCA fluorescence; inhibition, % at 5.96 µM; 300,000 compounds, 0.49% hits; AID 1906;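 active means inhibition above the mean of all tested compounds plus 3 SD, set per screening campaign, cut at about 17% in these data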;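 further: 0% = plate median of test compound wells and 100% = 1 µM Z-Phe-Ala-diazomethylketone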
Arrestin-AP2 inh: human beta-arrestin and AP2 interaction inhibition | FITC-arrestin peptide / GST-AP2 beads, flow cytometry; AP2 beta2 appendage carries R879A mutation | inhibition, % at 10 µM | 340,000 compounds, 0.31% hits;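 active means inhibition above a set limit, near 3 SD of compounds lacking own fluorescence, cut at about 54% in these data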;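 further: plate controls were DMSO wells for no effect and 5 µM unlabelled arrestin peptide for full effect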
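Material – AP2 appendage R879A on GSH beads · Buffer or medium – PBS with 0.05% Tween 20 and 0.1% BSA · Probe or stimulus – fluorescein-tagged arrestin peptide at 50 nM final · Incubation – compound with beads 12 min RT, then probe 1 h RT · Detection – high-throughput flow cytometry of beads, ex 488, em 535 nm · Evaluation – percent response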
Hep lipid drop: hepatic lipid droplet formation modulation. AML12 mouse hepatocytes, oleate lipid droplets, BODIPY imaging. inhibition, % at 6.5 µM. 240,000 compounds, 0.4% hits. AID 1656;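 active means lipid droplet intensity inhibited by at least 50%, with more than 500 cells counted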
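Test system: AML12 hepatocytes (mouse); reagent: oleate loading, 100 µM; dosing: one dose, 6.5 µM compound; incubation: overnight exposure; signal: fluorescence imaging, 20x objective, two fields per well; read-out basis: % inhibition of corrected integrated BODIPY droplet signal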
Arr AP2 CP1: inhibitors of human beta-arrestin and AP2 interaction; 1,300 compounds, 2% hits; shares compounds with Arrestin-AP2 inh; inhibition, % at 10 µM; GST-AP2 beads, FITC arrestin peptide binding, flow cytometry; GST-fused beta2-adaptin appendage, R879A mutant;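 active means inhibition above a set limit, roughly 3 SD of non-fluorescent compound noise, cut at about 38% in these data; inactive means inhibition at or below that limit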;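 further: loss of bead fluorescence from 50 nM FITC arrestin peptide bound to appendage; 0% = negative control wells and 100% = excess unlabelled arrestin peptide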
Target sequence (P63010 whole entry, looked up, the tested form may be a part, one chain of several): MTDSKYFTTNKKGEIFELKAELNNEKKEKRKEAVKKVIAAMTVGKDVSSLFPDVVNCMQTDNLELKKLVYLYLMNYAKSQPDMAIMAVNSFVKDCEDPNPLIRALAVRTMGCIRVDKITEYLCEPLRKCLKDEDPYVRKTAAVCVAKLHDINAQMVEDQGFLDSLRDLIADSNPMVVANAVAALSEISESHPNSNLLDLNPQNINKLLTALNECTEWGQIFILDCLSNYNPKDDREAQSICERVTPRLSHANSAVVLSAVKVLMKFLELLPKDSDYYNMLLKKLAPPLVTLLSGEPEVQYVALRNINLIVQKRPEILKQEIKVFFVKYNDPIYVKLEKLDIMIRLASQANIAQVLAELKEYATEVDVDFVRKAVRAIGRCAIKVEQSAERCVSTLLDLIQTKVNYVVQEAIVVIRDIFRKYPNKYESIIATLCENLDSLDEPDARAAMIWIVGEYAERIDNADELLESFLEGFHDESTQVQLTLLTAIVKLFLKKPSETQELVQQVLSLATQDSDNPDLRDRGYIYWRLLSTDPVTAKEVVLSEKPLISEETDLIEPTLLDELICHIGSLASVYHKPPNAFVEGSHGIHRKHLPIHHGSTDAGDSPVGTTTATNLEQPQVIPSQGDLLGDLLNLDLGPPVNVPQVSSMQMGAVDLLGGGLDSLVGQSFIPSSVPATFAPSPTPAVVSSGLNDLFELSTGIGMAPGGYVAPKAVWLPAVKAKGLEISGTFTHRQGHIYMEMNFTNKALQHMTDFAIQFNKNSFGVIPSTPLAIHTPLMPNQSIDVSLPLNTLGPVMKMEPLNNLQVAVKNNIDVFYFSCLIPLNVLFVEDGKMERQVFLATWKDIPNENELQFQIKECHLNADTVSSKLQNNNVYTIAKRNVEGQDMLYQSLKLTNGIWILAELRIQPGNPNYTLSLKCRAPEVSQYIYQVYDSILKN
GST-FITC bead: disrupts GST binding to glutathione beads, arrestin-AP2 artifact. shares compounds with Arrestin-AP2 inh. GST-fluorescein binding to GSH beads, fluorescence, counter-screen. inhibition, % at 10 µM. 1,300 compounds, 2% hits;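 active means inhibition above 50%, about 3 SD of the inhibition seen with non-fluorescent compounds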;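 further: fluorescein maleimide labelled GST captured on 4 micron glutathione beads; higher means more loss of bead fluorescence from quenching or blocked binding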
Active calls of the source: *; / = no result shown. Most compounds without a hit are left out; they make up all but 1% or so of the library.

SMILES | p-CIP stab down | CTSL1 counter | Arrestin-AP2 inh | Hep lipid drop | Arr AP2 CP1 | GST-FITC bead
COc1ccc(/C=C/C(=O)NC2CCCCC2C)cc1 (stereo not drawn) | -3 | -1 | -4 | -3 | / | /
COc1ccc(CC(=O)Nc2ccc(OC)nc2)cc1 | -5 | -4 | 17 | 1 | / | /
COc1ccc(-c2cc(C(F)F)n3ncc(C(=O)N4CCCc5ccccc54)c3n2)cc1 | 4 | -5 | 106* | -22 | 8 | 66*
O=C1OCCN1C(=O)[C@H]1[C@H](c2ccc(F)cc2)C(c2cccc(Cl)c2)=NN1c1ccccc1 | / | / | 10 | / | / | /
CN(C)c1ccc(C(=O)/C=C/c2ccc(Br)cc2)cc1 | 3 | 1 | 98* | 8 | 38* | 190*
Cc1ccc(CNC(=O)Cn2cnc(S(=O)(=O)N3CCC(C)CC3)c2)o1 | 10 | 1 | 55* | -7 | -4 | 0
Cc1noc(C)c1C(=O)OCC(=O)c1c(N)n(CC(C)C)c(=O)n(C)c1=O | -8 | 0 | -4 | / | 1 | -8
CC(C)n1nnnc1SCC(=O)Nc1ccc2c(c1)OCCO2 | -3 | 4 | / | -18 | / | /
Cc1cc(OCC(=O)Nc2nccs2)c2c(C)cc(=O)oc2c1 | 10 | 2 | 60* | 3 | 2 | -1
Cc1ccc(SCC(=O)NC(=O)NC2CCCC2)c(C)c1 | / | / | 64* | / | -4 | -6
CCCC(=O)N(Cc1cc(=O)[nH]c2ccccc12)c1cccc(C)c1 | -10 | 2 | 25 | -31 | / | /
CCOC(=O)c1cc2c(ccn2C)n1Cc1ccc(Cl)cc1 | 16 | -1 | 54* | 4 | -9 | -2
Cc1ccc(C)c(N2CCN(C3CCCCC3NS(=O)(=O)c3ccccc3)CC2)c1 (stereo not drawn) | 5 | 0 | 57* | -21 | 1 | -15
CCS(=O)(=O)Nc1cccc(C2=NN(C(C)=O)C(c3cccs3)C2)c1 (stereo not drawn) | 4 | -4 | 54* | -2 | -4 | -10
O=c1c(C=NCCN2CCNCC2)c(-c2ccccc2)[nH]n1-c1ccc([N+](=O)[O-])cc1 | -5 | 1 | / | -12 | / | /
O=C(CCn1cnnn1)Nc1ccc(Cl)cc1Cl | -20 | 3 | -6 | 2 | / | /
COc1cc(/C=N/NC(N)=S)ccc1OC(=O)c1ccc(C)cc1 | -4 | 66* | 0 | -19 | / | /
CCNC(=S)/N=C(\N)Nc1nc(C)c2cc(C)ccc2n1 | 5 | 0 | 64* | 0 | -7 | 1
Cc1ccccc1NC(=O)c1ccc(C)c(S(=O)(=O)Nc2cccnc2)c1 | -9 | 4 | 16 | -2 | / | /
O=C(NC1CCCCCC1)c1cc(S(=O)(=O)N2CCOCC2)ccc1N1CCCCC1 | -11 | -2 | -8 | / | -8 | -4
CC1CCN(C(=O)c2cc(S(=O)(=O)N3CCOCC3)ccc2N2CCCC2)CC1 | / | / | 26 | / | 1 | -7
CCC(C)NC(=O)CN(c1cc(C)ccc1OC)S(C)(=O)=O (stereo not drawn) | -8 | -5 | 12 | -2 | / | /
CCN(CC(=O)Nc1ccc(NC(C)=O)cc1)C(=O)CCCc1c[nH]c2ccccc12 | / | / | 62* | / | -4 | -5
Cc1ccc(-c2nc(CS(=O)(=O)CC(=O)NCCCN3CCOCC3)c(C)o2)cc1 | 0 | -1 | -10 | 9 | / | /
COc1ccc(/C=C2\SC(=S)N(NS(=O)(=O)c3ccccc3)C2=O)c(OC)c1 | -7 | / | 8 | -4 | / | /
SMILES | p-CIP stab down | CTSL1 counter | Arrestin-AP2 inh | Hep lipid drop | Arr AP2 CP1 | GST-FITC bead
CCNS(=O)(=O)c1ccc(NC(=O)Cn2nc(C(F)(F)F)cc2C)cc1 | 5 | 1 | 62* | / | 7 | 5
Cc1cc(=O)oc2cc(OC(C)C(=O)NCCCN3CCCC3=O)c(Cl)cc12 (stereo not drawn) | 2 | -5 | 12 | -1 | / | /
O=C(CNC(=O)c1ccccc1Br)NCC(c1ccco1)N1CCCCC1 (stereo not drawn) | / | / | 66* | / | 3 | -10
Cc1nc2ccc(S(=O)(=O)NCC(=O)NCCN3CCCCCC3)cc2s1 | -16 | / | 13 | / | / | /
CCCCC(=O)Nc1nc2c(OC)cc([N+](=O)[O-])cc2s1 | -7 | 2 | 55* | -9 | -12 | -10
CCCn1c(SCC(=O)NC(C)c2ccccc2)n[nH]c1=O (stereo not drawn) | -7 | 1 | -2 | -3 | / | /
CCOC(=O)COc1ccc2c(C#N)c3ccccn3c2c1 | 6 | / | 56* | 15 | -11 | -1
O=C(Cn1cc(C(F)(F)F)ccc1=O)N1CCc2ccccc21 | / | / | 65* | / | -11 | -3
O=C1/C(=C\c2ccc(-c3ccccc3Cl)o2)SC(=S)N1CC1CCCO1 (stereo not drawn) | 0 | 4 | 73* | / | 42* | 27
COc1ccc(CN(C)C(=O)c2cc(S(=O)(=O)N3CCOCC3)ccc2N2CCCC2)cc1 | / | 0 | 6 | / | -2 | -4
COC(=O)c1sc2nc(C)cc(C)c2c1N | -9 | -1 | 30 | 2 | / | /
CC(O)c1nc2ccccc2n1Cc1ccccc1 (stereo not drawn) | 0 | 1 | 54* | -2 | -3 | -6
CCOC(=O)C1=CC[C@H]2c3c(c4ccc(OC)cc4n3C)C(=O)C1N2S(=O)(=O)c1ccc(C)cc1 | / | / | 58* | / | 12 | -4
CCOC(=O)c1c(NC(=O)CSc2nnnn2-c2ccc(OC)cc2)sc(C)c1C | -5 | -2 | 26 | -26 | / | /
COc1ccc(/C=N/Nc2ccc([N+](=O)[O-])cc2S(=O)(=O)N2CCN(C)CC2)cc1 | 4 | -3 | 102* | 35 | 18 | -4
CCOC(=O)C1=C(COC(=O)COc2cc(C)ccc2C)NC(=O)NC1C (stereo not drawn) | / | -12 | 4 | / | -7 | -14
O=C(NCc1ccccc1)c1ccc(N2CCC3(CC2)CC(c2ccc(Cl)cc2)=NO3)c([N+](=O)[O-])c1 | -2 | -6 | -8 | -6 | / | /
Cc1cc(OCC(O)CN2C(C)CCCC2C)ccc1C(C)C (stereo not drawn) | 6 | 1 | 54* | -2 | 1 | -3
COc1ccc(CCN2C(=O)CC(N3CCOCC3)C2=O)cc1 (stereo not drawn) | 0 | -2 | 2 | 11 | / | /
NS(=O)(=O)c1ccc(N/N=C/c2ccc(O)cc2O)c([N+](=O)[O-])c1 | 3 | 9 | 44 | -5 | / | /
CCOC(=O)c1ccc(N2CCN(c3ccc(F)cc3)CC2)c(NC(=O)Nc2cccc(OC)c2)c1 | 15 | 5 | 0 | 3 | / | /
O=C(c1cnn2c(C(F)(F)F)cc(-c3ccccc3)nc12)N1CCCc2ccccc21 | -4 | -1 | -10 | 0 | -8 | -4
CCn1c(C)c(C(C)=O)c(N2CCC(C(N)=O)CC2)nc1=S | -3 | -2 | -4 | 2 | / | /
OC(c1cc(-c2ccc(C(F)(F)F)cc2)nc(C(F)(F)F)c1)C1CCCCN1 (stereo not drawn) | -10 | 4 | -12 | -13 | / | /
CC(C)=CCCC(C)CN1CCC(n2nccc2NC(=O)c2cccnc2)CC1 (stereo not drawn) | 11 | 1 | 60* | -38 | -10 | -5

Screening data from PubChem BioAssay.
